Measured values taken from ChEMBL document CHEMBL4038311, “An Ursolic Acid Derived Small Molecule Triggers Cancer Cell Death through Hyperstimulation of Macropinocytosis” (J Med Chem, 2017).
The source made the active and inactive calls. The rule behind the calls is not given here.

Tests used:
[1] = Cytotoxicity against mouse C2C12 cells assessed as cell viability at 20 uM after 24 to 48 hrs by CCK8 assay relative to control; format: cell-based; conditions: read-out: Activity
Procedure, shortened: (§1)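 C2C12 or HDF cells, seeded at 5000/well, given 20 µM or 0.1% DMSO for 24 h or 48 h. CCK-8 absorbance read at 450 nm, relative to DMSO control. Six parallel wells, at least three independent repeats.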

HepG2 [2] = assay: Anticancer activity against human HepG2 cells assessed as vacuole formation at 20 uM after 24 hrs by phase contrast microscopic analysis; format: functional, cell-based
HepG2 [3] = assay: Anticancer activity against human HepG2 cells assessed as cell viability after 48 hrs by CCK8 assay; format: functional, cell-based; conditions: HepG2, 48 h
Procedure, shortened: (§2)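 Seeded at 1000 cells/well in DMEM with 10% FBS at 37 °C, 5% CO2, overnight pre-incubation. Serial dilutions from a 100 mM DMSO stock gave final 0–50 µM, with 48 h exposure. CCK-8 read at 450 nm. IC50 fitted against DMSO control, given with s.d., n = 3 independent experiments.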

HeLa [4] = assay: Anticancer activity against human HeLa cells assessed as decrease in cell viability at 20 uM preincubated cells with 3-MA followed by compound addition measured after 24 to 48 hrs by CCK8 assay; format: functional, cell-based
Procedure, shortened: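 HeLa cells pretreated 1 h with or without 3-MA, then exposed to 20 µM or 0.1% DMSO for 24 h or 48 h. Viability by CCK-8 absorbance at 450 nm.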

HT-1080 [5] = assay: Anticancer activity against human HT1080 cells assessed as cell viability after 48 hrs by CCK8 assay; format: functional, cell-based; conditions: HT-1080, 48 h; procedure, shortened: as §2
HeLa [6] = assay: Induction of apoptosis in human HeLa cells assessed as pyknotic chromatin formation at 20 uM after 24 hrs by transmission electron microscopic analysis; format: functional, cell-based
Procedure, shortened: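 HeLa exposed to 20 µM for 24 h, then fixed, dehydrated and resin-embedded. Ultrathin sections on copper grids stained with uranyl acetate and lead citrate, then examined by TEM.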

HeLa [7] = assay: Induction of autophagy in human HeLa cells assessed as LC3-2 accumulation at 20 uM preincubated cells with 3-MA followed by compound addition measured after 24 hrs by Western blot analysis; format: functional, cell-based
Procedure, shortened: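 HeLa pretreated 1 h with or without 3-MA, then 20 µM for 24 h. Lysed in RIPA with protease inhibitors, protein by BCA, SDS-PAGE onto PVDF. Blocked 5% milk, anti-LC3 overnight at 4 °C, secondary 2 h at RT. Infrared imaging, GAPDH loading control.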

HeLa [8] = assay: Induction of apoptosis in human HeLa cells assessed as increase in cleaved PARP1 levels at 20 to 30 uM after 24 to 48 hrs by Western blot analysis; format: functional, cell-based
Procedure, shortened: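 HeLa given indicated concentrations. RIPA lysates, BCA-quantified, SDS-PAGE and PVDF transfer. Anti-caspase-3 or anti-PARP1 applied overnight at 4 °C after 1 h 5% milk block, secondary 2 h at RT. Infrared imaging, GAPDH as loading control.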

HeLa [9] = assay: Induction of autophagy in human HeLa cells assessed as conversion of LC3-1 to LC3-2 at 15 to 25 uM after 24 hrs by Western blot analysis; format: functional, cell-based
Procedure, shortened: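 HeLa given indicated concentrations or 0.1% DMSO for 24 h. RIPA lysates, BCA-normalized, SDS-PAGE and PVDF transfer. Probed with anti-LC3 (overnight, 4 °C) after 5% milk block, infrared detection, GAPDH for normalization.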

HeLa [10] = assay: Anticancer activity against human HeLa cells assessed as vacuole formation at 20 uM after 24 hrs by phase contrast microscopic analysis; format: functional, cell-based
HeLa [11] = assay: Induction of methuosis in human HeLa cells assessed as decrease in cell viability preincubated cells with vacuolar-type H+-ATPase inhibitor Baf-A1 for 1 hr followed by compound addition measured after 48 hrs by CCK8 assay; format: functional, cell-based
Procedure, shortened: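 HeLa incubated 1 h with 100 nM Baf-A1 before compound addition. Viability measured by CCK-8 at 450 nm against DMSO control.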

HeLa [12] = assay: Anticancer activity against human HeLa cells assessed as cell viability at 20 uM after 24 to 72 hrs by CCK8 assay relative to control; format: functional; conditions: read-out: Activity
Procedure, shortened: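 HeLa cells seeded at 5000/well and pre-incubated overnight, then exposed to 20 µM. CCK-8 absorbance at 450 nm read at 24, 48 and 72 h, relative to DMSO-treated control. Six wells per condition, experiments repeated at least three times.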

MCF7 = assay: Anticancer activity against human MCF7 cells assessed as cell viability at 20 uM after 48 hrs by CCK8 assay relative to control; format: functional; conditions: MCF7, 48 h, read-out: Activity
Procedure, shortened: (§3)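 Cells (5000/well, pre-incubated overnight) exposed to 20 µM for 48 h. CCK-8 absorbance read at 450 nm. Viability given as percent of vehicle (DMSO) control, mean ± SD. Six parallel wells per condition, at least three independent repeats.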

HeLa [13] = assay: Induction of methuosis in human HeLa cells assessed as decrease in cell viability preincubated cells with dynamin inhibitor dynasore for 1 hr followed by compound addition measured after 48 hrs by CCK8 assay; format: functional, cell-based
[14] = Cytotoxicity against HDF assessed as cell viability at 20 uM after 24 to 48 hrs by CCK8 assay relative to control; format: cell-based; conditions: human, HDF cells; read-out: Activity; procedure, shortened: as §1
HeLa [15] = assay: Induction of macropinocytosis-like cytosolic vacuolization in human HeLa cells at 20 uM measured within 4 hrs by time lapse phase contrast microscopic analysis; format: functional, cell-based
Procedure, shortened: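 HeLa plated at 50,000 per glass-bottom dish, pre-incubated overnight, then given 20 µM in a live-cell chamber (37 °C, 5% CO2). Phase-contrast frames captured every 90 sec.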

HeLa [16] = assay: Induction of methuosis in human HeLa cells assessed as increase in vacuole formation preincubated cells with vacuolar-type H+-ATPase inhibitor Baf-A1 for 1 hr followed by compound addition measured after 24 hrs by phase contrast microscopic analysis; format: functional, cell-based
Procedure, shortened: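 HeLa cells (DMEM, 10% FBS, penicillin/streptomycin, 37 °C, 5% CO2) were given 100 nM bafilomycin A1 for 1 h before compound addition. Vacuole formation was then scored by phase-contrast imaging of live cells.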

HeLa [17] = assay: Anticancer activity against human HeLa cells assessed as cell viability at 20 uM after 48 hrs by CCK8 assay relative to control; format: functional; conditions: read-out: Activity; procedure, shortened: as §3
HT-1080 [18] = assay: Anticancer activity against human HT1080 cells assessed as vacuole formation at 20 uM after 24 hrs by phase contrast microscopic analysis; format: functional, cell-based
HeLa [19] = assay: Induction of macropinocytosis in human HeLa cells assessed as formation of mitochondrial degradative compartments at 20 uM after 24 hrs by Mitotracker red staining-based confocal microscopic analysis; format: functional, cell-based
Procedure, shortened: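 HeLa given 20 µM for 24 h, then labelled live with 50 nM LysoTracker Red (30 min) or 200 nM MitoTracker Red CMXRos (1 h) in medium, after Lucifer yellow loading. Imaged live by confocal microscopy.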

C[C@H]1[C@H](C)CC[C@]2(C(=O)O)CC[C@]3(C)C(=CC[C@@H]4[C@@]5(C)Cc6cnn(-c7ccc(C#N)cc7)c6C(C)(C)[C@@H]5CC[C@]43C)[C@H]12
viability at 20 µM [1]: 13% | Activity (HepG2 [2]): Active | IC50 (HepG2 [3]): 16.6 µM | Activity (HeLa [4]): Active | IC50 (HT-1080 [5]): 17.2 µM | Activity (HeLa [6]): inactive | Activity (HeLa [7]): inactive | Activity (HeLa [8]): Active | Activity (HeLa [9]): Active | Activity (HeLa [10]): Active | Activity (HeLa [11]): inactive | viability at 20 µM (HeLa [12]): 74.2% | viability at 20 µM (MCF7): 25.2% | Activity (HeLa [13]): inactive | viability at 20 µM [14]: 28% | Activity (HeLa [15]): Active | Activity (HeLa [16]): inactive | viability at 20 µM (HeLa [17]): 18.6% | Activity (HT-1080 [18]): Active | Activity (HeLa [19]): Active
